Assay results taken from ChEMBL document CHEMBL5532704, “Exploiting thiol-functionalized benzosiloxaboroles for achieving diverse substitution patterns - synthesis, characterization and biological evaluation of promising antibacterial agents” (RSC Med Chem, 2024).

Tests used:
[1] = Selectivity ratio of IC50 for cytotoxicity against human MRC5 cells assessed as inhibition of cell growth to MIC for antibacterial activity against methicillin-resistant Staphylococcus aureus NMI 1712 K assessed as inhibition of microbial growth by broth-microdilution method; format: toxicity, cell-based
[2] = Selectivity ratio of IC50 for cytotoxicity against human MRC5 cells assessed as inhibition of cell growth to MIC for antibacterial activity against methicillin-resistant Staphylococcus aureus NMI 1991 K assessed as inhibition of microbial growth by broth-microdilution method; format: toxicity, cell-based
Bacillus subtilis = experiment: Antibacterial activity against Bacillus subtilis ATCC 6633 assessed as diameter of inhibition zone by CLSI based disc-diffusion method; format: functional
Outline: (§1)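 Strains were stored at −80 °C, then subcultured twice on tryptic soy agar for 24–48 h at 30 °C before the disc-diffusion test. The result was recorded as the inhibition-zone diameter.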

Enterococcus faecalis = experiment: Antibacterial activity against Enterococcus faecalis ATCC 29212 assessed as diameter of inhibition zone by CLSI based disc-diffusion method; format: functional; outline: as §1
[3] = Selectivity ratio of IC50 for cytotoxicity against human MRC5 cells assessed as inhibition of cell growth to MIC for antibacterial activity against methicillin-resistant Staphylococcus aureus NMI 1576 K assessed as inhibition of microbial growth by broth-microdilution method; format: toxicity, cell-based
Enterococcus faecium [4] = experiment: Antibacterial activity against Enterococcus faecium ATCC 6057 assessed as diameter of inhibition zone by CLSI based disc-diffusion method; format: functional; outline: as §1
[5] = Selectivity ratio of IC50 for cytotoxicity against human MRC5 cells assessed as inhibition of cell growth to MIC for antibacterial activity against methicillin-resistant Staphylococcus aureus ATCC 43300 assessed as inhibition of microbial growth; format: toxicity, cell-based
[6] = Selectivity ratio of IC50 for cytotoxicity against human MRC5 cells assessed as inhibition of cell growth to MIC for antibacterial activity against methicillin-resistant Staphylococcus aureus NMI 2541 K assessed as inhibition of microbial growth by broth-microdilution method; format: toxicity, cell-based
[7] = test system: Staphylococcus epidermidis; experiment: Antibacterial activity against Staphylococcus epidermidis ATCC 12228 assessed as diameter of inhibition zone by CLSI based disc-diffusion method; format: functional; outline: as §1
Staphylococcus aureus [8] = experiment: Bactericidal activity against methicillin-resistant Staphylococcus aureus NMI 2541 K assessed as inhibition of microbial growth by CLSI based microdilution method; format: functional
[9] = Selectivity ratio of IC50 for cytotoxicity against human MRC5 cells assessed as inhibition of cell growth to MIC for antibacterial activity against methicillin-resistant Staphylococcus aureus NMI 664 K assessed as inhibition of microbial growth by broth-microdilution method; format: toxicity, cell-based
Staphylococcus aureus [10] = experiment: Antibacterial activity against methicillin-resistant Staphylococcus aureus ATCC 43300 assessed as diameter of inhibition zone by CLSI based disc-diffusion method; format: functional
Outline: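 Disc-diffusion on standard strain subcultured twice on tryptic soy agar (24–48 h, 30 °C) after storage at −80 °C; inhibition zone diameter read; linezolid disc (0.03 mg) as reference.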

Proteus mirabilis = experiment: Antibacterial activity against Proteus mirabilis ATCC 12453 assessed as inhibition of cell growth by broth-microdilution method; format: functional
Outline: (§2)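 Strains were held at −80 °C and subcultured twice on tryptic soy agar for 24–48 h at 30 °C. MIC was read by CLSI broth microdilution in Mueller–Hinton II broth, with and without the efflux-pump inhibitor PAβN (20 µg mL⁻¹). Both sets contained 1 mM MgSO₄. A ≥4-fold MIC drop with PAβN was taken as significant.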

[11] = test system: Stenotrophomonas maltophilia; experiment: Antibacterial activity against Stenotrophomonas maltophilia ATCC 12714 assessed as inhibition of cell growth by broth-microdilution method; format: functional; outline: as §2
Pseudomonas aeruginosa = experiment: Antibacterial activity against Pseudomonas aeruginosa ATCC […] assessed as inhibition of cell growth by broth-microdilution method; format: functional; outline: as §2
Acinetobacter baumannii = experiment: Antibacterial activity against Acinetobacter baumannii ATCC 19606 assessed as inhibition of cell growth by broth-microdilution method; format: functional; outline: as §2
Burkholderia cepacia = experiment: Antibacterial activity against Burkholderia cepacia ATCC 25416 assessed as inhibition of cell growth by broth-microdilution method; format: functional
Serratia marcescens = experiment: Antibacterial activity against Serratia marcescens ATCC 13880 assessed as inhibition of cell growth by broth-microdilution method; format: functional; outline: as §2
Escherichia coli = experiment: Antibacterial activity against Escherichia coli ATCC 25922 assessed as inhibition of cell growth by broth-microdilution method; format: functional; outline: as §2
Klebsiella pneumoniae = experiment: Antibacterial activity against Klebsiella pneumoniae ATCC 13883 assessed as inhibition of cell growth by broth-microdilution method; format: functional; outline: as §2
[12] = test system: Stenotrophomonas maltophilia; experiment: Antibacterial activity against Stenotrophomonas maltophilia ATCC 13637 assessed as inhibition of cell growth by broth-microdilution method; format: functional; outline: as §2
Enterobacter cloacae = experiment: Antibacterial activity against Enterobacter cloacae DSM 6234 assessed as inhibition of cell growth by broth-microdilution method; format: functional; outline: as §2
Staphylococcus aureus [13] = experiment: Bactericidal activity against methicillin-resistant Staphylococcus aureus NMI 1712 K assessed as inhibition of microbial growth by CLSI based microdilution method; format: functional
Enterococcus faecium [14] = experiment: Antibacterial activity against Enterococcus faecium ATCC 6057 assessed as inhibition of microbial growth by broth-microdilution method; format: functional
Outline: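 Stocks were kept at −80 °C and subcultured twice on tryptic soy agar (24–48 h, 30 °C). MIC came from CLSI broth microdilution in Mueller–Hinton II broth, using agents dissolved in DMSO. The top tested concentration was lowered to 200, 100 or 50 µg mL⁻¹ for agents that precipitated in the medium above those levels.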

| SMILES | selectivity ratio [1] | selectivity ratio [2] | diameter of the inhibition zone (DIZ) (Bacillus subtilis) [mm] | diameter of the inhibition zone (DIZ) (Enterococcus faecalis) [mm] | selectivity ratio [3] | diameter of the inhibition zone (DIZ) (Enterococcus faecium [4]) [mm] | selectivity ratio [5] | selectivity ratio [6] | selectivity ratio [9] | diameter of the inhibition zone (DIZ) (Staphylococcus aureus [10]) [mm] | MIC (Proteus mirabilis) [µg/mL] | MIC [11] [µg/mL] | MIC (Pseudomonas aeruginosa) [µg/mL] | MIC (Acinetobacter baumannii) [µg/mL] | MIC (Burkholderia cepacia) [µg/mL] | MIC (Serratia marcescens) [µg/mL] | MIC (Escherichia coli) [µg/mL] | MIC (Klebsiella pneumoniae) [µg/mL] | MIC [12] [µg/mL] | MIC (Enterobacter cloacae) [µg/mL] | also measured |
| --- | --- | --- | --- | --- | --- | --- | --- | --- | --- | --- | --- | --- | --- | --- | --- | --- | --- | --- | --- | --- | --- |
| CCOP(=O)(OCC)Sc1c(F)cc2c(c1F)[Si](C)(C)OB2O | > 32 | > 32 | 24 | 11 | > 32 | 11 | > 32 | > 32 | > 32 | 27 | – | – | – | – | – | – | – | – | – | – | diameter of the inhibition zone (DIZ) [7]: 20 mm; MBC (Staphylococcus aureus [8]): > 12.5 µg/mL |
| C[Si]1(C)OB(O)c2cc(F)c(SC3CC(=O)NC3=O)c(F)c21 (stereo not given) | 13.4 | 13.4 | 27 | – | 26.8 | – | 13.4 | 13.4 | 13.4 | 23 | > 25 | > 25 | > 25 | > 25 | > 25 | > 25 | > 25 | > 25 | > 25 | > 25 | – |
| C[Si]1(C)OB(O)c2cc(F)c(SCCC#N)c(F)c21 | 11.2 | 11.2 | 23 | – | 11.2 | – | 11.2 | 11.2 | 11.2 | 19 | – | – | – | – | – | – | – | – | – | – | MBC (Staphylococcus aureus [13]): 12.5 µg/mL |
| C[Si]1(C)OB(O)c2ccc(SC3CC(=O)NC3=O)c(F)c21 (stereo not given) | – | – | 24 | – | – | – | – | – | – | 22 | > 25 | > 25 | > 25 | > 25 | > 25 | > 25 | > 25 | > 25 | > 25 | > 25 | – |
| CC(=O)CCSc1c(F)cc2c(c1F)[Si](C)(C)OB2O | – | – | – | 19 | – | 21 | – | – | – | 19 | – | – | – | – | – | – | – | – | – | – | MIC (Enterococcus faecium [14]): 12.5 µg/mL |
